Hits are enriched below; roughly 2.7% of the tested compounds scored in any of these assays.
RAM network inh = yeast RAM network inhibition | actives 1.8% (n = 190,000) | S. cerevisiae dse1pr::URA3 reporter, 5-FOA growth OD615, 2 d; analog-sensitive cbk1-as2 kinase mutant strain | AID 868 | inhibition, % at 50 µM;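 active = inhibition above a set limit, 3 SD over mean compound inhibition, cut at about 8.4% in these data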;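 also: 0% = DMSO-only wells with no growth and 100% = 10 µM 1-NA-PP1 full growth; inhibition rescues growth on 5-FOA so higher OD means more RAM inhibition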
Phagocytosis inh = blocks phagocytosis by macrophages; J774A.1 macrophage IgG-bead phagocytosis, imaging; inhibition, % at 5 µM; actives 0.07% (n = 110,000); AID 1029;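 active = inhibition above the mean of the plate negative controls plus 5 SD, cut at about 13% in these data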;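 also: phagocytic index as fraction of beads internalized from green versus red external bead signal; plate controls were DMSO negative control for no effect and cytochalasin-D positive control for full effect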
BB579 growth dn = chemicals that inhibit yeast BB579 growth in restrictive medium (lifespan-shortening candidates); S. cerevisiae BB579 growth, OD615, 48 h; AID 804; inhibition, % at 10 µM; actives 0.51% (n = 140,000);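 active = inhibition above a set limit, 3 SD over the mean compound inhibition, cut at about 44% in these data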
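System: DeaD yeast strain BB579; buffer or medium: CSMM-D dextrose restrictive medium; technique: OD at 615 nm; schedule: 4 h cell preincubation, 48 h compound exposure, 30 °C humidified; doses: single 10 µM dose; controls: amphotericin B 10 µg/mL, positive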
Yeast lifespan up = extends the lifespan of yeast; actives 0.68% (n = 130,000); AID 775; inhibition of the nicotinamide effect, % at 10 µM; S. cerevisiae growth with nicotinamide, OD615; deaD strain in restrictive glucose medium;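 active = inhibition above a set limit, placed 3 SD over the median of all compounds, cut at about 26% in these data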;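 also: 0% = nicotinamide-treated wells and 100% = cells grown without nicotinamide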
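Test system – modified budding yeast, DeaD strain · Compound – single dose 10 µM compound, 0.25% DMSO · Times – culture preincubation 4 h, compound exposure 48 h, both 30 °C · Detection – optical density (absorbance) at 615 nm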
* hit, by the source's call.

Screening O=[N+]([O-])c1ccc(N/N=C/c2sc(N3CCOCC3)nc2-c2ccccc2)c(S(=O)(=O)Nc2ccccc2Cl)c1 returned RAM network inh 8.4*.
O=C1CC(c2ccccc2)CC(=O)C1Sc1ccc(Cl)cc1 (configuration not stated) was read as RAM network inh 2, Phagocytosis inh -4, BB579 growth dn -3 and Yeast lifespan up 40*.
Cc1cc(Cl)cc(Br)c1OCCNCC(C)O (configuration not stated) was read as RAM network inh 3, Phagocytosis inh 174*, BB579 growth dn -24 and Yeast lifespan up -17.
Screening Cc1c(O)c(S(=O)c2ccccc2)c(=O)n(-c2ccccc2)c1-c1ccccc1 (configuration not stated) returned RAM network inh 4, Phagocytosis inh 2, BB579 growth dn -42 and Yeast lifespan up 61*.
CCCC(=O)n1nc(-c2ccc(C)cc2)nc1NCc1ccco1 was read as RAM network inh 3.
Screening CC(NC(=O)C(c1ccccc1)c1ccccc1)C(=O)N1CCCCC1 (configuration not stated) returned RAM network inh -1.
Screening Cc1ccccc1NC(=O)/C(C#N)=C/c1ccsc1 returned RAM network inh 3, Phagocytosis inh -9, BB579 growth dn -13 and Yeast lifespan up -7.
`CCOC(=O)c1sc(NC(=S)NC(=O)c2ccccc2)c(C(=O)OCC)c1C` gave RAM network inh 5, Phagocytosis inh -9, BB579 growth dn -8 and Yeast lifespan up 1.
For CCc1ccc2[nH]c(=O)c(C(c3nnnn3Cc3ccccc3)N3CCOCC3)cc2c1 (configuration not stated) the results were RAM network inh 1, Phagocytosis inh 0, BB579 growth dn -5 and Yeast lifespan up -10.
For CCOC(=O)c1c(C2CC2)csc1NC(=O)COC(=O)CCS(=O)(=O)c1ccc(C)cc1 the results were RAM network inh 9.2*, Phagocytosis inh -5, BB579 growth dn -8 and Yeast lifespan up 2.
CCOc1cc(/C=N/NC(=O)c2ccc(-c3csc(Nc4ccc(C)cc4)n3)cc2)ccc1OCC(=O)O was read as RAM network inh 8.9*.
`CC1CCN(S(=O)(=O)c2cccc(C(=O)Nc3ccccc3)c2)CC1` gave RAM network inh 3.
For COCCNS(=O)(=O)c1cc(OC)ccc1OC the results were RAM network inh 1.
Screening Cc1ccc(SCC(=O)Nc2cccc(-c3nnc(-c4ccco4)o3)c2)cc1 returned RAM network inh 2, Phagocytosis inh -1, BB579 growth dn -13 and Yeast lifespan up -15.
CC(=O)NC12CC3CC(C1)CC(C(=O)Nc1nccs1)(C3)C2 was read as RAM network inh 10*, Phagocytosis inh -1, BB579 growth dn -8 and Yeast lifespan up -6.
`NC(=O)COC(=O)CCCSc1nc2ccccc2s1` gave RAM network inh 0.
CN(c1ccccc1)S(=O)(=O)c1ccc(C(=O)NCc2ccccn2)cc1 was read as RAM network inh 1.
For COc1cc(-c2nnc(SCc3c(F)cccc3Cl)o2)cc(OC)c1OC the results were RAM network inh 11*, Phagocytosis inh 1, BB579 growth dn -35 and Yeast lifespan up -8.
For CCn1c2ccc(C)cc2c2nc3cc(C(=O)O)ccc3nc21 the results were RAM network inh 6, Phagocytosis inh -14, BB579 growth dn 96* and Yeast lifespan up -15.
CC(C)(Oc1ccc(Cl)cc1)C(=O)N/N=C/c1cn[nH]c1-c1ccccc1 was read as RAM network inh 2, Phagocytosis inh 0, BB579 growth dn -27 and Yeast lifespan up -9.
`CN1CCN(C(=O)CCc2nc3ccccc3n2-c2ccccc2)CC1` gave RAM network inh 2, Phagocytosis inh 0, BB579 growth dn -26 and Yeast lifespan up 4.
For CCCCn1nc(C(=O)Nc2nc3c(s2)CCCC3)c2ccccc2c1=O the results were RAM network inh 3, Phagocytosis inh -5, BB579 growth dn -6 and Yeast lifespan up -3.
Screening CCOc1cc(C2C3=C(CCCC3=O)N(CCC(=O)O)C3=C2C(=O)CCC3)ccc1OS(=O)(=O)c1ccc(C)cc1 returned RAM network inh 2, Phagocytosis inh -3, BB579 growth dn -16 and Yeast lifespan up 1.
`O=C(O)/C=C/C(=O)Nc1ccccc1C(=O)OCC(=O)c1ccc2c(c1)OCCO2` gave RAM network inh 1.
For N#CCC(CNc1ncc(C(F)(F)F)cc1Cl)OC(=O)c1ccc(Cl)cc1Cl (configuration not stated) the results were RAM network inh 9.6*, Phagocytosis inh 0, BB579 growth dn -41 and Yeast lifespan up -22.
`COCCCN(C(=S)Nc1cc(Cl)cc(Cl)c1)C(C)c1ccncc1` (configuration not stated) gave RAM network inh 0, Phagocytosis inh 0, BB579 growth dn -36 and Yeast lifespan up 41*.
For CCOC(=O)C1=C(CC)Nc2ccccc2N/C1=N\S(=O)(=O)c1ccc(C(=O)OCC)cc1 the results were RAM network inh 9.3*.
For CNC(=S)NNC(=O)c1sc2cc(C(F)(F)F)cnc2c1-c1ccccn1 the results were RAM network inh 8.6*.
`O=C(c1cc2ccccc2oc1=O)N(Cc1ccccc1)Cc1ccc2c(c1)OCO2` gave RAM network inh 3 and BB579 growth dn -47.
CCC(C)(C)n1nnnc1C(c1cc2cccc(C)c2[nH]c1=O)N1CCCC1 (configuration not stated) was read as RAM network inh -1, Phagocytosis inh -2, BB579 growth dn -37 and Yeast lifespan up 36*.
For CC(OC(=O)/C=C/c1ccco1)C(=O)Nc1cccc([N+](=O)[O-])c1 (configuration not stated) the results were RAM network inh 9.0*, Phagocytosis inh 0, BB579 growth dn -20 and Yeast lifespan up 5.
Cc1ccc2cc3c(N)c(C(=O)Nc4c(C)[nH]c(=O)[nH]c4=O)sc3nc2c1 was read as RAM network inh 9.5*, Phagocytosis inh -13, BB579 growth dn -22 and Yeast lifespan up 2.
For COC(=O)/C(=C1/Oc2cc3c(cc2S1)OCO3)C(F)(F)F the results were RAM network inh 3, BB579 growth dn -58 and Yeast lifespan up 37*.
`Oc1ccc2ccccc2c1/C=N/c1nc2c(s1)CCCC2` gave RAM network inh 6, Phagocytosis inh 0, BB579 growth dn -21 and Yeast lifespan up 33*.
Screening CC1=[N+](C)N(c2ccccc2)C(=O)C1N=Cc1c(Cl)cccc1Cl (configuration not stated) returned RAM network inh 0, BB579 growth dn -8 and Yeast lifespan up 35*.
Screening O=c1[nH]c(=O)n(Cc2ccco2)c2c1C(C(F)(F)F)(C(F)(F)F)N=C(c1ccc(F)cc1)N2 returned RAM network inh 8.8*, Phagocytosis inh 0, BB579 growth dn -63 and Yeast lifespan up 2.
`Oc1c(I)cc(I)c2cccnc12` gave RAM network inh -1, BB579 growth dn 83* and Yeast lifespan up -4.
`CCC(C)n1c(=S)[nH]c2c(sc3ccc([N+](=O)[O-])cc32)c1=O` (configuration not stated) gave RAM network inh 0, Phagocytosis inh 0, BB579 growth dn 40 and Yeast lifespan up 10.

Screens deposited in PubChem by several laboratories.
